Assay results: PMC7042484 (Redox Biology, 2020)

What was measured:
[1] = system: C-terminal mutant dehydrogenase domain of bacterial NOX5; assay: NADPH-depletion assay on C-terminal mutant NOX5 dehydrogenase domain; assay type: biochemical, Cylindrospermum stagnale; settings: 100 μM inhibitor, C-terminal (PWLEL) low-activity mutant
[2] = system: C668S mutant of the NOX5 dehydrogenase domain; assay: Enzymatic assay on C668S mutant NOX5 dehydrogenase domain; assay type: biochemical, Cylindrospermum stagnale; settings: enzymatic assays
Procedure, shortened: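 Purified strep-tagged C. stagnale NOX5 dehydrogenase domain (residues 413–693), C668S mutant, 1 μM in 50 mM Hepes pH 7.5 without added FAD. Run at 25 °C in a thermostatted spectrophotometer; rates followed as NADPH oxidation at 340 nm.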

human NOX2 = target: T1, human NOX2 (Homo sapiens, UniProt P04839); assay: Initial evaluation on NOX2 membrane preparations; assay type: biochemical
T1 sequence (P04839 2-570 limits assumed): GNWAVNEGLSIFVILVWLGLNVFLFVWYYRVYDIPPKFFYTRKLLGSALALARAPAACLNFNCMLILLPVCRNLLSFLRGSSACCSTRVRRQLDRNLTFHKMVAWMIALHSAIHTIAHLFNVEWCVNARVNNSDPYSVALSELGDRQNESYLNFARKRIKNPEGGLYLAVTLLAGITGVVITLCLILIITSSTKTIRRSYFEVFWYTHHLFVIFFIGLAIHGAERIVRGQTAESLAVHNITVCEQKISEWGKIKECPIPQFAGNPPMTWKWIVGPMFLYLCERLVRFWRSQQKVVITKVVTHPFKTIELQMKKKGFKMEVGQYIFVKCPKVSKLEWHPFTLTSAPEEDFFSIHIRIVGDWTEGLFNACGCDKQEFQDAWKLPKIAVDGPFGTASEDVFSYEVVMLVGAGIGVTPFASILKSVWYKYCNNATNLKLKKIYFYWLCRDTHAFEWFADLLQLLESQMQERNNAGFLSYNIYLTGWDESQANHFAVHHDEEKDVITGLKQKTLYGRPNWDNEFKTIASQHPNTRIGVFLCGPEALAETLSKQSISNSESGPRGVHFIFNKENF
T1 sequence (P13498 2-195 partner limits assumed): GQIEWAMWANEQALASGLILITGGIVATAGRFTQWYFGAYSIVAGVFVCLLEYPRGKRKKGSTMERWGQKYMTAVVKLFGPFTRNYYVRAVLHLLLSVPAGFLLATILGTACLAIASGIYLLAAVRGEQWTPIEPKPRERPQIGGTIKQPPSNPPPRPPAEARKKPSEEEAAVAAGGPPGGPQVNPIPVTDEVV

human NOX4 = target: T2, human NOX4 (Homo sapiens, UniProt Q9NPH5); assay: Initial evaluation on NOX4 membrane preparations; assay type: biochemical
T2 sequence (Q9NPH5 1-578): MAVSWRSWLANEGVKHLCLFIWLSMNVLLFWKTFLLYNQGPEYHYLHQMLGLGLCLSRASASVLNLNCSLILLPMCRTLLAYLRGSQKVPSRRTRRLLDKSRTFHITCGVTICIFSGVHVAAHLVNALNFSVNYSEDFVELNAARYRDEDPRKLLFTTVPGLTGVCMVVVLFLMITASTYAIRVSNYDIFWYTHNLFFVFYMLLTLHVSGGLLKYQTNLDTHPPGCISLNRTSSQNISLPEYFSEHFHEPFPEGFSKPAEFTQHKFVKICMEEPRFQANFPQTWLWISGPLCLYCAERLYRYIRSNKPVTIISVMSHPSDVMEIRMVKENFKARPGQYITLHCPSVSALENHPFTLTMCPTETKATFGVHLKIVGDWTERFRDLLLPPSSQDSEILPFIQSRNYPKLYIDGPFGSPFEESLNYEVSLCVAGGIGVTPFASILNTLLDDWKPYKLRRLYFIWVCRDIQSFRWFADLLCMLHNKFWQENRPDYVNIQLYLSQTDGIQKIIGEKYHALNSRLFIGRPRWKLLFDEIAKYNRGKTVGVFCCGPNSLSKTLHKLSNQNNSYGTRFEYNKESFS
T2 sequence (P13498 2-195 partner limits assumed): T1 sequence (P13498 2-195 partner limits assumed)
Procedure, shortened: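 NOX4-p22 membranes from transfected HEK293 EBNA-1 cells, compound 100 μM, 10 min preincubation at 4 °C in PBS. Amplex Red: 100 μg membranes, 12.5 μM Amplex Red, 0.02 U/ml HRP, 40 μM FAD, started with 40 μM NADPH, ex 572/em 583 nm. CBA: 50 μg membranes, 20 μM FAD, then 200 μM coumarin boronic acid and 50 μM NADPH, ex 320/em 430 nm.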

SMILES: c1ccc(Cn2nnc3c(Sc4nc5ccccc5o4)ncnc32)cc1 [VAS2870, 3-benzyl-7-(2-benzoxazolyl)thio-1,2,3-triazolo[4,5-d]pyrimidine]
- inhibition of the mutant dehydrogenase [1]: 20–30%
- inhibition of the C668S mutant domain [2]: could not inhibit the mutant domain
- inhibition at 100 µM (human NOX2; read-out: inhibition of NOX2): 40 to 70%
- inhibition of NOX2 with long incubation (human NOX2; sufficiently long incubation times (Fig. 7B)): became significant
- inhibition of NOX4 (in words) (human NOX4; 100 μM compound, membranes): powerful NOX4 inhibitors
- inhibition at 100 µM (human NOX4; read-out: inhibition of NOX4): 40 to 70%
